The record followed here is ChEMBL document CHEMBL4152245, “Design, synthesis and biological evaluation of benzo[cd]indol-2(1H)-ones derivatives as BRD4 inhibitors” (Eur J Med Chem, 2018).

The inhibition is the relative decrease from the control value, in per cent. Broadly, the IC50 is the concentration at which inhibition is half-maximal. A high value points to weaker potency in that assay. A word on the ΔTm: it is the shift of the melting midpoint relative to a reference.

The target in assay [1] is T1, Bromodomain-containing protein 4 (Homo sapiens, UniProt O60885). Nature of the assay: Inhibition of His-tagged BRD4 bromodomain-1 (unknown origin) expressed in Escherichia coli BL21(DE3) at 5 uM using SGRGK(Ac)-GG-K(Ac)-GLG-K(Ac)-GGA-K(Ac)-RHRKVGG-K-Biotin as substrate preincubated for 15 mins followed by substrate addition measured after 10 mins by Alphascreen assay relative to control. A digest of the protocol:
(§1)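 His-tagged BRD4_BD1 purified by Ni-NTA, anion exchange and gel filtration, tag retained. Assay buffer: 20 mM HEPES pH 7.4, 0.1% BSA, 0.01% Triton X-100, 1 mM DTT. Protein preincubated with compound 15 min at room temperature, biotinylated tetra-acetyl peptide added for 10 min, then streptavidin donor and nickel chelate acceptor beads for 60 min. Compounds screened at 20 and 5 µM; IC50 from three independent experiments.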
A general note: Bead proximity is the source of the signal in Alpha formats.

Assay [2] has as its target T1, Bromodomain-containing protein 4. Put plainly: Inhibition of His-tagged BRD4 bromodomain-1 (unknown origin) expressed in Escherichia coli BL21(DE3) at 20 uM using SGRGK(Ac)-GG-K(Ac)-GLG-K(Ac)-GGA-K(Ac)-RHRKVGG-K-Biotin as substrate preincubated for 15 mins followed by substrate addition measured after 10 mins by Alphascreen assay relative to control. A digest of the protocol:
as §1

Assay [3] has the same target. Put plainly: Inhibition of His-tagged BRD4 bromodomain-1 (unknown origin) expressed in Escherichia coli BL21(DE3) using SGRGK(Ac)-GG-K(Ac)-GLG-K(Ac)-GGA-K(Ac)-RHRKVGG-K-Biotin as substrate preincubated for 15 mins followed by substrate addition measured after 10 mins by Alphascreen assay. Put shortly: as §1
Assay [4] has the same target. Put plainly: Inhibition of His-tagged BRD4 bromodomain-1 (unknown origin) expressed in Escherichia coli BL21(DE3) at 100 uM using SGRGK(Ac)-GG-K(Ac)-GLG-K(Ac)-GGA-K(Ac)-RHRKVGG-K-Biotin as substrate preincubated for 15 mins followed by substrate addition measured after 10 mins by Alphascreen assay relative to control.
For assay [5] the target is unchanged. Nature of the assay: Binding affinity to His-tagged BRD4 bromodomain-1 (unknown origin) expressed in Escherichia coli BL21(DE3) assessed as change in melting temperature at 100 uM by SYPRO orange dye based thermal shift assay. Put shortly:
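Buffer of 20 mM HEPES pH 7.4, 100 mM NaCl and 1 mM DTT, with 5× SYPRO Orange and 5 µM BRD4_BD1. Compound at 100 µM or 0.5% DMSO, DMSO matched across wells. Heated at 2.5 °C/min from 25 to 95 °C. Tm compared with the DMSO control.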

Each structure is given as a SMILES string. Active and inactive are the calls of the source. The calls are words filed in the database; no cut-off is given here. Where only a bound is given, the exact number is not on record here.

Turning to `CCN1C(=O)c2cccc3c(S(=O)(=O)N4CCC(N)CC4)ccc1c23`, the inhibition entry in assay [1] is “inactive”. Further, the inhibition in assay [2] turned out to be 16%.

Consider `CCN1C(=O)c2cccc3c(S(=O)(=O)N4CCC[C@H](NC(=O)OC(C)(C)C)C4)ccc1c23`, for which the inhibition in assay [1] worked out at 7%; in assay [2], 20%.

Turning to `CCOC(=O)CNS(=O)(=O)c1ccc2c3c(cccc13)C(=O)N2CC`, the inhibition result in assay [1] is “inactive”. Moreover, in assay [2], the inhibition was 12%.

Take `CCN1C(=O)c2cccc3c(S(=O)(=O)N[C@H](C(=O)O)C(C)C)ccc1c23`: the inhibition entry in assay [1] and in assay [2] was “inactive” each time.

For `CCN1C(=O)c2cccc3c(S(=O)(=O)N[C@@H](Cc4ccccc4)C(=O)OC)ccc1c23`, the results for the inhibition in assay [1] and in assay [2] were 37% and 71%, respectively.

For `CCN1C(=O)c2cccc3c(S(=O)(=O)N4CCC[C@@H]4C(=O)NO)ccc1c23`, the inhibition was 7% in assay [1] and 50% in assay [2].

`CCN1C(=O)c2cccc3c(S(=O)(=O)NCCC(=O)OC)ccc1c23`: the results for the inhibition in assay [1] and in assay [2] were 29% and 66%, respectively.

With `CCN1C(=O)c2cccc3c(S(=O)(=O)N4CCC[C@@H](O)C4)ccc1c23`, the inhibition in assay [1] is 9%; in assay [2], 27%; in assay [4], > 90%. The compound further yielded an IC50 in assay [3] of 32.2 µM.

Regarding `CCCN1C(=O)c2cccc3c(S(=O)(=O)N4CCCC4)ccc1c23`, the inhibition entry in assay [1] was “inactive”. The midpoint of inhibition in assay [3], the IC50, lay at 11 µM. Also, the inhibition is 15% in assay [2] and > 90% in assay [4].

Turning to `CC(=O)N1C(=O)c2cccc3c(S(=O)(=O)N4CCCC4)ccc1c23`, the inhibition in assay [1] is 7%; in assay [2], 9%; in assay [4] it was > 90%. The compound also came in with an IC50 in assay [3] of 12.7 µM.

Consider `O=C(c1ccccc1)c1ccc(NS(=O)(=O)c2cccc(Br)c2)cc1`, for which the inhibition in assay [4] is > 90%.

Regarding `CCN1C(=O)c2cccc3c(S(=O)(=O)N4CCC[C@@H]4C(=O)Nc4ccc(C)cc4)ccc1c23`, the inhibition in assay [1] is 8%; in assay [2] it was 51%.

For `CN1C(=O)c2cccc3c(S(=O)(=O)N4CCCC4)ccc1c23`, the results for the inhibition in assay [1] and in assay [2] were 5% and 25%, respectively.

Take `CCN1C(=O)c2cccc3c(S(=O)(=O)N4CCC[C@H]4CO)ccc1c23`: the inhibition was found to be 11% in assay [1] and 22.4% in assay [2].

As for `CCN1C(=O)c2cccc3c(S(=O)(=O)N4CC[C@H](N)C4)ccc1c23`, the inhibition entry in assay [1] and in assay [2] was “inactive” each time.

`CCN1C(=O)c2cccc3c(S(=O)(=O)N4CCC[C@H](N)C4)ccc1c23`: the inhibition entry in assay [1] and in assay [2] was “inactive” each time.

Take `CCN1C(=O)c2cccc3c(S(=O)(=O)N4CCC[C@@H]4C(=O)Nc4ccc(O)cc4)ccc1c23`: the inhibition in assay [1] was found to be 18%; in assay [2] it was 63%.

Consider `CCN1C(=O)c2cccc3c(S(=O)(=O)N4CC[C@H](OC)C4)ccc1c23`, for which the inhibition in assay [1] was 28%; in assay [2], 80%.

In the case of `CCN1C(=O)c2cccc3c(S(=O)(=O)N4CCC(NC(=O)OC(C)(C)C)CC4)ccc1c23`, the inhibition in assay [1] stood at 18%; in assay [2], 45%.

On to `CCN1C(=O)c2cccc3c(S(=O)(=O)NCCO)ccc1c23`, for which the ΔTm in assay [5] amounted to 13.2 °C. The inhibition in assay [1] stood at 98%; in assay [2], 100%. The compound also gave a half-maximal inhibitory concentration (IC50) in assay [3] of 1.55 µM.

In the case of `CCN1C(=O)c2cccc3c(S(=O)(=O)NCCCO)ccc1c23`, the inhibition result in assay [1] and in assay [2] was “inactive” in each case.

Turning to `CCN1C(=O)c2cccc3c(S(=O)(=O)N4CC[C@@H](O)C4)ccc1c23`, the inhibition is 21% in assay [1], 67% in assay [2] and > 90% in assay [4]. This compound had an IC50 in assay [3] of 27.5 µM.

As for `CCN1C(=O)c2cccc3c(S(=O)(=O)N4CC[C@@H](OC)C4)ccc1c23`, the values for the inhibition in assay [1], in assay [2] and in assay [4] were 17%, 8% and > 90%, respectively. In assay [3], this compound had a half-inhibitory concentration (IC50) of 13.3 µM.

For the compound `CCN1C(=O)c2cccc3c(S(=O)(=O)N4CC[C@H](NC(=O)OC(C)(C)C)C4)ccc1c23`, the inhibition is 37% in assay [1], 88% in assay [2] and > 90% in assay [4]. In assay [3], half-maximal inhibition (IC50) was put at 50.7 µM.

Turning to `O=C1c2cccc3c(S(=O)(=O)N4CCCC4)ccc(c23)N1CCO`, the inhibition entry in assay [1] was “inactive”. For the same compound, the IC50 in assay [3] is 69.2 µM. For the same compound, the inhibition is 8% in assay [2] and > 90% in assay [4].

As for `CCN1C(=O)c2cccc3c(S(=O)(=O)N4CC[C@@H](N)C4)ccc1c23`, the inhibition in assay [1] amounted to 3%. In assay [2], the inhibition result is “inactive”.

Consider `CCN1C(=O)c2cccc3c(S(=O)(=O)NCC(=O)O)ccc1c23`, for which the inhibition result in assay [1] was “inactive”. The same compound showed an inhibition in assay [2] of 53%.

As for `CCN1C(=O)c2cccc3c(S(=O)(=O)Nc4ccccc4OC)ccc1c23`, the values for the inhibition in assay [1] and in assay [2] were 33% and 82%, respectively.

`O=C(O)CN1C(=O)c2cccc3c(S(=O)(=O)N4CCCC4)ccc1c23`: the inhibition result in assay [1] was “inactive”. Also, 23.1 µM corresponded to half-maximal inhibition in assay [3] (IC50). Besides, the inhibition in assay [2] is 4%; in assay [4] it was > 90%.

For `CCN1C(=O)c2cccc3c(S(=O)(=O)N4CCC[C@@H]4C(=O)Nc4ccc(Cl)cc4)ccc1c23`, the inhibition in assay [1] is 42%; in assay [2], 89%.

Regarding `CCN1C(=O)c2cccc3c(S(=O)(=O)N4CCC[C@@H]4C(=O)Nc4ccccc4O)ccc1c23`, the inhibition entry in assay [1] and in assay [2] was “inactive” in each case.

Regarding `CCN1C(=O)c2cccc3c(S(=O)(=O)N4CCOCC4)ccc1c23`, the inhibition in assay [1] stood at 55%; in assay [2], 97%.

Turning to `CCN1C(=O)c2cccc3c(S(=O)(=O)N4CCC[C@@H]4C(=O)OC)ccc1c23`, the inhibition came to 27% in assay [1] and 61% in assay [2].

As to `CCN1C(=O)c2cccc3c(S(=O)(=O)N4CCCCC4)ccc1c23`, the inhibition in assay [1] was 58%; in assay [2] it was 99%; in assay [4], > 90%. Further, half-maximal inhibition in assay [3] (IC50) was put at 47.3 µM.

Take `CCN1C(=O)c2cccc3c(S(=O)(=O)N4CCC[C@H](O)C4)ccc1c23`: in assay [1], the inhibition entry was “inactive”. Moreover, in assay [2], the inhibition came to 14%.

`CCN1C(=O)c2cccc3c(S(=O)(=O)N4CCC[C@@H](NC(=O)OC(C)(C)C)C4)ccc1c23`: the inhibition in assay [1] came to 9%; in assay [2], 20%.

Consider `CCN1C(=O)c2cccc3c(S(=O)(=O)N4CCC(CNC(=O)OC(C)(C)C)CC4)ccc1c23`, for which the inhibition entry in assay [1] is “inactive”. Besides, the inhibition in assay [2] was found to be 18%.

On to `CCN1C(=O)c2cccc3c(S(=O)(=O)N4CCC[C@@H]4C(=O)Nc4ccccc4C)ccc1c23`, for which, in assay [1], the inhibition result was “inactive”. Further, the inhibition in assay [2] stood at 39%.

Turning to `CCN1C(=O)c2cccc3c(S(=O)(=O)N4CC[C@H](O)C4)ccc1c23`, the results for the inhibition in assay [1] and in assay [2] were 35% and 88%, respectively.

With `CCN1C(=O)c2cccc3c(S(=O)(=O)N4CCC(CN)CC4)ccc1c23`, the inhibition in assay [1] was determined as 23%; in assay [2] it was 74%.

Consider `CCN1C(=O)c2cccc3c(S(=O)(=O)N[C@H](C(=O)OC)C(C)C)ccc1c23`, for which the results for the inhibition in assay [1] and in assay [2] were 21% and 89%, respectively.

In the case of `CCN1C(=O)c2cccc3c(S(=O)(=O)NCCC(=O)O)ccc1c23`, the inhibition was determined as 41% in assay [1] and 60% in assay [2].

With `CCN1C(=O)c2cccc3c(S(=O)(=O)N4CC[C@@H](NC(=O)OC(C)(C)C)C4)ccc1c23`, the inhibition in assay [1] is 57%; in assay [2], 95%; in assay [4], > 90%. Moreover, the IC50 in assay [3] came out at 13.3 µM.

With `CCN1C(=O)c2cccc3c(S(=O)(=O)N4CCC[C@@H]4CO)ccc1c23`, the inhibition in assay [1] was 9%; in assay [2], 4%.

For the compound `CN(C)C(=O)CN1C(=O)c2cccc3c(S(=O)(=O)N4CCCC4)ccc1c23`, the inhibition entry in assay [1] and in assay [2] was “inactive” throughout. This compound yielded a concentration for half-maximal inhibition (IC50) in assay [3] of 18.7 µM. Moreover, the inhibition in assay [4] was > 90%.

Regarding `CCN1C(=O)c2cccc3c(S(=O)(=O)N(CC)CC)ccc1c23`, the inhibition was 29% in assay [1], 82% in assay [2] and > 90% in assay [4]. Moreover, it took 42.2 µM to reach half-maximal inhibition in assay [3] (IC50).

For the compound `CCN1C(=O)c2cccc3c(S(=O)(=O)N[C@@H](Cc4ccccc4)C(=O)O)ccc1c23`, the inhibition in assay [1] was determined as 4%. For the same compound, the inhibition entry in assay [2] was “inactive”.

On to `CCN1C(=O)c2cccc3c(S(=O)(=O)N4CCC[C@@H](N)C4)ccc1c23`, for which the inhibition result in assay [1] and in assay [2] was “inactive” each time.
